Measurements as given in ChEMBL document CHEMBL2434872, “Modulation of A2B adenosine receptor by 1-Benzyl-3-ketoindole derivatives” (Eur J Med Chem, 2013).
Activity calls are given as the source filed them. No cut-off for these calls is given here.

Assays:
CHO = test: Effect on cAMP production in adenosine receptor-deficient wild type CHO cells; format: functional, cell-based; conditions: Cricetulus griseus
Adenosine receptor A3 = biological target: T1, Adenosine receptor A3 (Homo sapiens, UniProt P0DMS8); test: Displacement of [125I]AB-MECA from human adenosine A3 receptor expressed in CHO cell membrane after 90 mins; format: cell membranes
T1 sequence (P0DMS8 whole entry): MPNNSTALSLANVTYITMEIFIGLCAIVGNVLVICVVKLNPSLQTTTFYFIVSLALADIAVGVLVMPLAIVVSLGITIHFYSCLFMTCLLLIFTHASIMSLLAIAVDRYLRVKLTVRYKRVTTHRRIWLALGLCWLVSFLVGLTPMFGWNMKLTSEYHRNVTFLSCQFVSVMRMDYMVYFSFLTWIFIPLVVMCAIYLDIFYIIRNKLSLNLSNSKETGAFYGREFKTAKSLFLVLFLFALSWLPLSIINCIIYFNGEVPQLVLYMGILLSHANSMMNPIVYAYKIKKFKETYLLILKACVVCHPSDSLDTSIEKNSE

Adenosine receptor A2a = Adenosine receptor A2a (Homo sapiens, UniProt P29274); test: Displacement of [3H]NECA from human adenosine A2A receptor expressed in CHO cell membrane after 90 mins; format: cell membranes
Sequence of Adenosine receptor A2a (P29274 whole entry): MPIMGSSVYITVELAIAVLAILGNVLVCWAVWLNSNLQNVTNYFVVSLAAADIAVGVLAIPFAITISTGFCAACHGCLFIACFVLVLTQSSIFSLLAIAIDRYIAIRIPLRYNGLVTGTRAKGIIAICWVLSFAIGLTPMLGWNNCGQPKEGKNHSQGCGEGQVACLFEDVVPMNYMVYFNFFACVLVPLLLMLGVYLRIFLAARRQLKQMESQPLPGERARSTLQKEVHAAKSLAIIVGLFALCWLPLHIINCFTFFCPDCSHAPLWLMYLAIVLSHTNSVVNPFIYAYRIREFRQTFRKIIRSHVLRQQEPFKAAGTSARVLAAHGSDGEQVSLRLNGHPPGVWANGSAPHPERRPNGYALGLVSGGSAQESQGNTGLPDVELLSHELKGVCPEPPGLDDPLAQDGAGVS

Adenosine receptor A1 [1] = biological target: T2, Adenosine receptor A1 (Homo sapiens, UniProt P30542); test: Displacement of [3H]DPCPX from human adenosine A1 receptor expressed in CHO cell membrane after 180 mins; format: cell membranes
T2 sequence (P30542 whole entry): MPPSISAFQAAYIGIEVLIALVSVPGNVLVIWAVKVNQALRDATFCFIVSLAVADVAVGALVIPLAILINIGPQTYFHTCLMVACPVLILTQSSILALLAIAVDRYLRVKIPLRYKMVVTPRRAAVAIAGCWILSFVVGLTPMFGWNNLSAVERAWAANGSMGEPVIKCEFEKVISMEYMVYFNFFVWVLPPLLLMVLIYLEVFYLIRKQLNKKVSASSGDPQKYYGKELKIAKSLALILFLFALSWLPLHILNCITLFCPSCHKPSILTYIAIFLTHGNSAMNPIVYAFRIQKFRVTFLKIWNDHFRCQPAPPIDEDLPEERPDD

[2] = biological target: T3, Adenosine receptor A1 (Homo sapiens) (UniProt P30542); test: (§1) Antagonist activity at human recombinant adenosine A1 receptor expressed in CHO cells assessed as inhibition of NECA-mediated reduction of intracellular [3H]-cAMP accumulation incubated for 15 mins prior to NECA induction measured after 30 mins by liquid scintillation spectrometric analysis in presence of forskolin; format: functional, cell-based
T3 sequence (whole entry): T2 sequence (P30542 whole entry)
Outline: (§2)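 CHO cells stably expressing human A1 receptor were plated for 24 h, then preincubated 15 min at 37 °C in DMEM with ADA (1 U/mL) and Ro20-1724 (20 µM). Compound (1 nM–10 µM) was added for 15 min, then 10 nM NECA with 1 µM forskolin for 15 min. Lysis was in 0.4 N HCl. cAMP was measured by [3H]cAMP competition with bovine adrenal binding protein, as % of forskolin level. IC50 from ≥3 experiments, duplicates.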

Adenosine receptor A1 [3] = biological target: T2, Adenosine receptor A1; test: as §1; format: functional, cell-based; outline: as §2

Row | SMILES | Activity (CHO) | Ki (Adenosine receptor A3) [nM] | Ki (Adenosine receptor A2a) [nM] | Ki (Adenosine receptor A1 [1]) [nM] | inhibition [2] | IC50 (Adenosine receptor A1 [3]) [nM]
1 | O=C(NCc1ccccc1)c1cn(Cc2ccccc2)c2ccccc12 | inactive | > 1000 | > 10000 | > 10000 | – | –
2 | O=C(Nc1ccccc1)c1cn(Cc2ccccc2)c2ccccc12 | inactive | > 1000 | > 10000 | > 10000 | – | –
3 | O=C(NCc1ccccc1)C(=O)c1cn(Cc2ccccc2)c2ccccc12 | inactive | – | – | – | – | –
4 | O=C(C(=O)c1cn(Cc2ccccc2)c2ccccc12)c1ccccc1 | inactive | > 1000 | > 10000 | 162 | Dose-dependent effect | 404
5 | O=C(C(=O)c1cn(Cc2ccccc2)c2ccccc12)c1ccco1 | inactive | > 1000 | > 10000 | 343 | Dose-dependent effect | 291
6 | O=C(Nc1ccccc1)C(=O)c1cn(Cc2ccccc2)c2ccccc12 | inactive | > 1000 | > 10000 | > 10000 | – | –
7 | O=C(C(=O)c1cn(Cc2ccccc2)c2ccccc12)c1cccs1 | inactive | > 1000 | > 10000 | > 10000 | – | –
